EP2 modulator: EP2 receptor modulators, cAMP readout, primary screen, cell-based, HTRF cAMP, PGE2 stimulation | induction, % at 25 µM | 260,000 compounds, 0.83% hits | Prostaglandin E2 receptor EP2 subtype (Homo sapiens), P43116 | EP2-expressing cells, cAMP HTRF FRET, PGE2 co-stimulation;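 active = compounds whose cAMP rise, as percent of the full-agonist control response, exceeds 60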;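 note: rat C6 glioma line stably carrying human EP2 under a CMV promoter; the protocol text gives 20 µM as final concentration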
PGE2 EP2 inh: human EP2 receptor antagonists, primary screen, TR-FRET cAMP, C6 glioma cells; C6 glioma cells expressing human EP2; cells stimulated with saturating PGE2; inhibition, % at 25 µM; 260,000 compounds, 0.52% hits; AID 1422, 2008;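 active = percent inhibition above 40 after rounding to a whole number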;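 note: rat C6 glioma host cells with rolipram phosphodiesterase inhibitor present; the protocol text gives 20 µM as final concentration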
OX1R antag-1: antagonists of human orexin 1 receptor (OX1R). OX1R-expressing cells, FRET antagonist read-out. inhibition, % at 6.6 µM. 330,000 compounds, 1.8% hits. AID 485270, 2010; in the data active = inhibition mostly above about 38%, no sharp cut-off; inactive = mostly below about 40%
Target sequence (O43613 whole entry, looked up): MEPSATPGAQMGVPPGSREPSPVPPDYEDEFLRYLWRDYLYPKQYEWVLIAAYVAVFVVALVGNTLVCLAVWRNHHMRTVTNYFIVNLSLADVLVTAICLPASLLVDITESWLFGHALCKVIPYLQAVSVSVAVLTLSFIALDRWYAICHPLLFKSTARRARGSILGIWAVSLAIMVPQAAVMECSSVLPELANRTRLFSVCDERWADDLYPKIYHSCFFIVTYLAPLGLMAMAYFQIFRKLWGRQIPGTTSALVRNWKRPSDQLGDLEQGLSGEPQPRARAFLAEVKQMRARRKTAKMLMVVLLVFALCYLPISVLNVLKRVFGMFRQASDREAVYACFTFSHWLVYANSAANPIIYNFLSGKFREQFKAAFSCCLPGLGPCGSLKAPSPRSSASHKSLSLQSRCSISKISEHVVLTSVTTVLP
OX1R antag-2: OX1R (HCRTR1) antagonists, primary screen, fluorescence, CHO/OX1R cells, Fluo-8 calcium, orexin A. AID 434989, 2010. inhibition, % at 5 µM. 330,000 compounds, 0.43% hits. Orexin/Hypocretin receptor type 1 (Homo sapiens), O43613. Fluo-8 calcium fluorescence;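 active = inhibition above its plate's threshold, mean inhibition of all tested compounds on the plate plus 3 SD, cut at about 37% in these data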
CHO parental Ca: ATP-evoked calcium signal inhibitors, parental CHO, primary screen, counter-screen for OX1R antagonist project, cell-based, fluorescence, Fluo-8 calcium dye | inhibition, % at 5.6 µM | 330,000 compounds, 0.63% hits | parental CHO-K1, ATP-induced calcium, Fluo-8 fluorescence | AID 463079, 2010;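 active = inhibition above that plate's mean sample inhibition plus 3 SD, cut at about 26% in these data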
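Test system: untransfected parental CHO cell line. Compound: one dose, 5.6 µM nominal. Detection: intracellular calcium via Fluo-8 no-wash fluorescent dye. Measure: % inhibition. Benchmarks: ATP-challenged DMSO wells low, unchallenged DMSO wells high.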
GPR7 antagonist: GPR7 receptor antagonists, primary screen, cell-based, fluorescence, single concentration; inhibition, % at 4.4 µM; 290,000 compounds, 1.1% hits; Neuropeptides B/W receptor type 1 (Homo sapiens), P48145; GPR7-expressing cells, fluorescence antagonist assay; in the data active = inhibition above about 16%, passing the limit was not always enough;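 note: cells stimulated with the agonist NPW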
Hits are given with their value; n = inactive; x = no result given. A selection: hits, their analogues and other compounds. The true share with any hit is near 3.7%.

SMILES | EP2 modulator | PGE2 EP2 inh | OX1R antag-1 | OX1R antag-2 | CHO parental Ca | GPR7 antagonist
Cc1ccc(/C=C/C(=O)NC(=S)Nc2ccc(S(=O)(=O)Nc3cc(C)on3)cc2)cc1 | n | 83 | n | n | n | n
CC1(C)Cc2c(sc3nc(NN)[nH]c(=O)c23)CO1 | n | n | x | x | x | x
C/C(=N\NC(=O)c1nnn(-c2nonc2N)c1CN(C)c1ccccc1)c1ccc(O)cc1 | x | x | n | n | n | n
COc1ccc(-c2csc(NC(=O)COc3ccc(N(C)S(=O)(=O)c4ccc(C)cc4)cc3)n2)cc1 | n | n | n | n | n | n
CCOc1ccc(-c2c(=O)n(OCc3ccccn3)c3ccccc3[n+]2[O-])cc1 | n | n | 62 | n | n | n
CCOc1ccccc1NC(=O)CN1c2cccc3cccc(c23)S1(=O)=O | x | x | n | n | n | x
CC1CCCN(C2=C(Cl)C(=O)N(c3cccc(Cl)c3)C2=O)C1 (centres undefined) | n | n | n | n | n | n
O=C(CNC(=O)C(c1ccccc1)c1ccccc1)N/N=C/c1cccnc1 | n | n | n | n | n | 20
Cc1c(C(=O)NCc2ccc3c(c2)OCO3)oc2ccccc12 | n | n | 45.0 | n | n | n
c1ccc2c(Cc3c[nH]c4ccccc34)c[nH]c2c1 | n | n | x | x | x | x
O=C1c2ccccc2C(=O)c2c1ccc(C(=O)O)c2-c1ccc2ccccc2c1 | n | n | x | x | x | x
COc1ccc(C(=O)NC(=S)Nc2ccc(S(=O)(=O)Nc3nc(C)cc(C)n3)cc2)cc1 | n | 70 | x | x | x | x
CC(C)OC(=O)Cn1nc(C(F)(F)F)c2c1CCC2 | n | n | x | x | x | x
CC(C)OC(=O)CNc1n[nH]c(=S)[nH]c1=O | n | 101 | x | x | x | n
Cc1cc(C)cc(C(=O)N(C)C2CCCN(Cc3ccccc3F)C2)c1 (centres undefined) | x | x | n | n | n | n
O=C(c1ccco1)N1CCN(S(=O)(=O)c2ccc([N+](=O)[O-])cc2)CC1 | n | n | 63 | n | n | n
CCCc1nc(-c2ccc(-c3ccc(C)cc3)nc2OCC)no1 | 69 | n | x | x | x | x
COc1cccc(C(=O)Nc2cc(C)c3c(=O)oc4ccccc4c3n2)c1 | n | n | 45 | n | n | x
CC1=C(C#N)c2nc(N)c(C#N)c(C)c2/C1=C\c1cccc(Cl)c1 | n | 50.3 | x | x | x | x
CCOC(=O)C1CCCN(/C=C2\SC(=S)N(CC)C2=O)C1 (centres undefined) | n | n | n | n | n | n
COc1cc2c(cc1OC)C(c1cccs1)N(C(=O)c1cccnc1)CC2 (centres undefined) | n | n | n | n | n | n
O=c1c(-c2ccccc2)c(O)nc2ccccn12 | n | n | n | n | n | 18.7
NN1C(=O)c2cccc3c(C(=O)O)ccc(c23)C1=O | n | n | 58 | n | n | n
CCOC(=O)C(=CNc1ccccc1Cl)C(=O)OCC | n | n | x | x | x | n
CC(=O)c1nn(-c2ccccc2)cc1C(=O)c1ccc(Br)cc1 | n | n | n | n | 40 | n
SMILES | EP2 modulator | PGE2 EP2 inh | OX1R antag-1 | OX1R antag-2 | CHO parental Ca | GPR7 antagonist
O=S(=O)(O)c1ccc2cc(N=Nc3cc(S(=O)(=O)O)c4cccnc4c3O)ccc2c1 | n | 52.0 | x | x | x | x
O=C(O)CNC(=O)C(c1ccccc1)c1ccccc1 | n | n | n | n | n | n
Cn1c(=O)oc2cc(S(=O)(=O)N3CCC(C(=O)N4CCN(c5ccc(F)cc5)CC4)CC3)ccc21 | x | x | n | n | n | n
COc1ccc(CCCC(=O)NCCc2ccccc2)c(C)c1 | x | x | x | x | x | n
NS(=O)(=O)c1ccc(NCc2cnc3ccccc3c2)cc1 | n | n | x | x | x | x
COCc1ccc(CN2CCC(C(=O)Nc3cccc(-c4cscn4)c3)CC2)o1 | x | x | n | n | n | n
COC(=O)c1cc(C(=O)c2cc(F)ccc2O)cn2c(=O)c3c(C)c(C)sc3nc12 | n | n | n | n | n | n
O=[N+]([O-])c1ccc(Sc2n[nH]c(-c3ccccc3)n2)nc1 | n | n | 74 | n | n | n
CCN1C(=O)c2c(C)nc3ccccc3c2C1=O | n | n | 39 | n | n | n
Cc1ccc(/C=N/NC(=O)c2nnn(-c3nonc3N)c2CSc2ccccc2)cc1 | n | n | n | n | n | n
CCCS(=O)(=O)c1nc(S(=O)(=O)c2ccc(C)cc2)c(N2CCC(C)CC2)s1 | x | x | n | n | n | n
COc1cc2c(cc1OC)C(c1cccs1)N(C(=O)C(C)C)CC2 (centres undefined) | n | n | n | n | n | 18.2
Cc1cc(NC(=O)c2oc3ccccc3c2C)ccc1-n1cnnn1 | n | n | 38.5 | n | n | n
COc1ccc(-c2cc3c(=O)n(CC(=O)NCCCN4CCC(Cc5ccccc5)CC4)ncn3n2)cc1 | x | x | n | n | 39.6 | n
COc1ccc(OC)c(NC(=O)C2CCCN(S(=O)(=O)c3cccc4cccnc34)C2)c1 (centres undefined) | n | n | 74.4 | n | n | n
COc1ccc(C2(C)NC(=O)N(CC(=O)Nc3ccc(-c4nc5ccc(C)cc5s4)cc3)C2=O)cc1 (centres undefined) | n | n | n | n | 29 | n
Cc1c(Cl)cccc1N/C(SCC(=O)N1CCCCCC1)=C(/C#N)c1nc2ccccc2s1 | n | n | n | n | n | n
Cc1cc(C(=O)CSc2nn3c(=O)c(C(C)(C)C)nnc3s2)c(C)n1-c1ccc(F)cc1 | n | 44 | n | n | n | n
NC(=O)C(CC(=O)O)NC(=O)[C@@H]1CCCCNc2c(I)cc([N+](=O)[O-])cc2C(=O)N[C@@H](CO)C(=O)NCC(=O)N1 (some centres undefined) | n | n | x | x | x | n
COc1ccc(C(NC(=O)c2ccccn2)c2nccn2C)cc1OC (centres undefined) | n | n | x | x | x | x
Cc1ccc(C2C(=O)N(C3CCC(C)CC3)CC(=O)N2C2CCCC2)cc1 (centres undefined) | n | n | n | n | n | n
CCN1CCN(C(=O)CCc2nc3ccccc3n2-c2ccccc2)CC1 | n | n | n | n | n | n
Cc1ccc(NC(=O)/C=C/c2cccc(C(F)(F)F)c2)cc1 | n | n | n | n | n | n
O=C(NCCN1C(=O)S/C(=C\c2ccc(Cl)cc2)C1=O)c1ccc(F)c(S(=O)(=O)N2CCOCC2)c1 | n | n | n | n | n | n
CN(C)c1ccc(/C=N/N(CCO)C2=NS(=O)(=O)c3ccccc32)cc1 | x | x | n | 48 | 53 | n
O=C(CSc1ccc(-c2ccccc2)nn1)N1CCOCC1 | n | n | 49 | n | n | n

Compound activity (PubChem)
